A word on the Ki: it is the dissociation constant of the complex between target and ligand, obtained from inhibition or displacement. Read a high Ki as a looser hold on the target. What is called CC50 is the concentration that lowers cell viability or growth by half. The EC50 is the concentration giving half of the maximal effect.

Data set [1] deals with Human immunodeficiency virus type 1 reverse transcriptase (Human immunodeficiency virus 1, UniProt Q72547). In words: Non-competitive inhibition of wild type HIV1 reverse transcriptase p66/p51 after 30 mins by liquid scintillation counting.
A further data set concerns MT4. In words: Cytotoxicity against human MT4 cells after 4 days by MTT assay. Particulars: mt4, 96 h. The class given is cell-based. In general terms: Tetrazolium assays rely on reduction of a dye to a coloured formazan, in cell work by metabolically active cells.
Data set [2] has as its system Human immunodeficiency virus 1. The data set is described as follows: Antiviral activity against HIV1 3B infected in human MT4 cells assessed as inhibition of virus-induced cytopathic effect after 4 days by MTT assay. In kind it is functional, organism-based. Conditions: Human immunodeficiency virus 1, 3B, MT4, 96 h. In short, it runs like this: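 HIV-1 in MT-4 cells at 1 × 10^5 cells/ml, infected at MOI 0.02 (virus stock titrated as CCID50), then plated immediately onto varying compound concentrations. After 4 days at 37 °C, viable cells counted by MTT.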
For orientation: Cytopathic effects are the visible damage that an infection or toxin causes in cultured cells.

The subject of the next data set is Human alphaherpesvirus 3. The data set is described as follows: Antiviral activity against Varicella zoster virus. In kind it is functional, organism-based. In short, it runs like this:
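VZV strain Oka and the TK− strain 07-1 were inoculated at 20 PFU onto confluent cell monolayers in the presence of varying compound concentrations. Plaque formation was recorded once complete in untreated infected controls.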

Another data set has as its system Punta Toro virus. The data set is described as follows: Antiviral activity against Punta Toro virus. In kind it is functional, organism-based.
The test system of the next data set is Sindbis virus. The data set is described as follows: Antiviral activity against Sindbis virus. In kind it is functional, organism-based.
Data set [3] relates to Mammalian orthoreovirus 1. The data set is described as follows: Antiviral activity against Reovirus 1. In kind it is functional, organism-based.
Another data set concerns Human respirovirus 3. In words: Antiviral activity against Parainfluenza virus 3. The class given is functional, organism-based.
The test system of another data set is Influenza B virus. In words: Antiviral activity against influenza B virus. In kind it is functional, organism-based.
Data set [4] deals with Influenza A virus. In words: Antiviral activity against Influenza A virus H3N2. In kind it is functional, organism-based.
Data set [5] deals with Influenza A virus. In words: Antiviral activity against Influenza A virus H1N1. The class given is functional, organism-based.
Data set [6] concerns Respiratory syncytial virus. In words: Antiviral activity against Respiratory syncytial virus. The class given is functional, organism-based.
Another data set has as its system Coxsackievirus B4. In words: Antiviral activity against Coxsackievirus B4. The class given is functional, organism-based.
For data set [7], the system named is Vesicular stomatitis virus. In words: Antiviral activity against Vesicular stomatitis virus. In kind it is functional, organism-based.
The subject of another data set is Vaccinia virus. The data set is described as follows: Antiviral activity against Vaccinia virus. In kind it is functional, organism-based. Conditions: Orthopoxvirus vaccinia.
The next data set has as its system Human alphaherpesvirus 2. The data set is described as follows: Antiviral activity against Human herpesvirus 2. The class given is functional, organism-based. In short, it runs like this: (§1)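 Confluent HEL, Vero, HeLa or MDCK monolayers (cell type per virus not specified) were inoculated with 100 CCID50 of virus, with a range of compound concentrations. Strains were HSV-1 KOS and TK− ACV-resistant KOS, HSV-2 Lyons and G, and HCMV AD-169 and Davis. Cytopathicity or plaques were scored once complete in untreated infected controls.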

The subject of a further data set is Human alphaherpesvirus 1. In words: Antiviral activity against Human herpesvirus 1. In kind it is functional, organism-based. In short, it runs like this:
as §1

For another data set, the system named is Feline coronavirus. The data set is described as follows: Antiviral activity against Feline coronavirus. In kind it is functional, organism-based.

Calls of active or inactive are those of the source. No cut-off for these calls is given here. Where only a bound is given, the exact number is not on record here.

Take `Cc1ccc(OCCn2ccc(=O)n(Cc3ccccc3)c2=O)cc1C`: the Ki in data set [1] is greater than 100 µM. In the data set with MT4, this compound came in with a CC50 of 60 µM. Further, in [2], the EC50 is greater than 60 µM. Further, the outcome (in the data set with Human alphaherpesvirus 3; in the data set on Punta Toro virus; with Sindbis virus; in data set [3]; with Human respirovirus 3; with Influenza B virus) was inactive. The result (in the data set with Influenza A virus [4]; with Influenza A virus [5]; in data set [6]; with Coxsackievirus B4; in data set [7]; with Vaccinia virus) was inactive. For the same compound, the result in the data set on Human alphaherpesvirus 2, in the data set on Human alphaherpesvirus 1 and with Feline coronavirus was inactive.

The compound `Cc1ccc(Cn2c(=O)ccn(CCOc3ccc(C)cc3)c2=O)cc1` had a Ki in [1] of 47 µM. The compound further displayed a CC50 with MT4 of 250 µM. The 50% effective concentration (EC50) in [2] was greater than 250 µM. In addition, the result (in the data set with Human alphaherpesvirus 3; with Punta Toro virus; in the data set with Sindbis virus; in data set [3]; with Human respirovirus 3; in the data set on Influenza B virus) was inactive. In addition, the result (in the data set on Influenza A virus [4]; in the data set on Influenza A virus [5]; in data set [6]; with Coxsackievirus B4; in data set [7]; with Vaccinia virus) was inactive. Moreover, the result in the data set on Human alphaherpesvirus 2, in the data set with Human alphaherpesvirus 1 and with Feline coronavirus was inactive.

For `Cc1ccc(OCCn2ccc(=O)n(CCc3ccccc3)c2=O)cc1`, the Ki in data set [1] worked out at 6.5 µM. In addition, the 50% cytotoxic concentration (CC50) in the data set on MT4 was found to be 129 µM. In [2], the EC50 is greater than 129 µM. The outcome (in the data set with Human alphaherpesvirus 3; with Punta Toro virus; in the data set with Sindbis virus; in [3]; with Human respirovirus 3; in the data set with Influenza B virus) was inactive. The outcome (in the data set with Influenza A virus [4]; in the data set on Influenza A virus [5]; in data set [6]; with Coxsackievirus B4; in data set [7]; in the data set with Vaccinia virus) was inactive. Besides, the outcome in the data set on Human alphaherpesvirus 2, in the data set on Human alphaherpesvirus 1 and in the data set with Feline coronavirus was inactive.

The compound `O=c1ccn(CCOc2ccc(Cl)cc2)c(=O)n1Cc1ccccc1` registered a Ki in data set [1] of 22 µM. In addition, the CC50 in the data set on MT4 is 36 µM. Further, in [2], the EC50 is greater than 36 µM. Moreover, the outcome (in the data set on Human alphaherpesvirus 3; in the data set on Punta Toro virus; with Sindbis virus; in [3]; in the data set with Human respirovirus 3; with Influenza B virus) was inactive. Moreover, the result (with Influenza A virus [4]; in the data set with Influenza A virus [5]; in data set [6]; in the data set with Coxsackievirus B4; in data set [7]; in the data set on Vaccinia virus) was inactive. Besides, the outcome with Human alphaherpesvirus 2, in the data set with Human alphaherpesvirus 1 and in the data set with Feline coronavirus was inactive.

`O=c1ccn(CCOc2ccc3ccccc3c2)c(=O)n1Cc1ccccc1`: the Ki in [1] was determined as 1 µM. In the data set on MT4, this compound yielded a CC50 of 37 µM. The EC50 in data set [2] was greater than 37 µM. Besides, the outcome (with Human alphaherpesvirus 3; in the data set with Punta Toro virus; in the data set on Sindbis virus; in data set [3]; in the data set on Human respirovirus 3; with Influenza B virus) was inactive. Besides, the result (in the data set with Influenza A virus [4]; in the data set with Influenza A virus [5]; in [6]; in the data set with Coxsackievirus B4; in data set [7]; in the data set with Vaccinia virus) was inactive. Moreover, the result in the data set on Human alphaherpesvirus 2, with Human alphaherpesvirus 1 and in the data set on Feline coronavirus was inactive.

Regarding `Cc1ccc(OCCn2c(=O)n(Cc3ccccc3)c(=O)c3ccccc32)cc1`, the inhibition constant Ki in [1] was 1 µM. Also, it took 25 µM to reach half-maximal cytotoxicity in the data set with MT4 (CC50). The EC50 in data set [2] was greater than 25 µM. The result (in the data set with Human alphaherpesvirus 3; in the data set with Punta Toro virus; with Sindbis virus; in [3]; with Human respirovirus 3; in the data set with Influenza B virus) was inactive. The outcome (with Influenza A virus [4]; in the data set on Influenza A virus [5]; in data set [6]; in the data set with Coxsackievirus B4; in data set [7]; in the data set with Vaccinia virus) was inactive. Besides, the outcome in the data set on Human alphaherpesvirus 2, in the data set with Human alphaherpesvirus 1 and in the data set with Feline coronavirus was inactive.

On to `CC(C)(C)c1ccc(OCCn2ccc(=O)n(Cc3ccccc3)c2=O)cc1`, for which the affinity in data set [1], expressed as Ki, was 15 µM. Also, the CC50 in the data set with MT4 was 63 µM. Moreover, in data set [2], the EC50 was greater than 63 µM. Further, the outcome (in the data set on Human alphaherpesvirus 3; in the data set with Punta Toro virus; in the data set on Sindbis virus; in [3]; in the data set on Human respirovirus 3; in the data set on Influenza B virus) was inactive. For the same compound, the outcome (in the data set on Influenza A virus [4]; in the data set on Influenza A virus [5]; in data set [6]; in the data set on Coxsackievirus B4; in [7]; in the data set on Vaccinia virus) was inactive. For the same compound, the outcome in the data set with Human alphaherpesvirus 2, with Human alphaherpesvirus 1 and in the data set with Feline coronavirus was inactive.

For `Cc1ccc(OCCn2ccc(=O)n(Cc3c(C)cc(C)cc3C)c2=O)cc1`, the inhibitory constant (Ki) in data set [1] was greater than 100 µM. Besides, it took 133 µM to reach half-maximal cytotoxicity with MT4 (CC50). Besides, the EC50 in data set [2] was greater than 133 µM. In addition, the outcome (with Human alphaherpesvirus 3; in the data set with Punta Toro virus; in the data set on Sindbis virus; in data set [3]; in the data set on Human respirovirus 3; with Influenza B virus) was inactive. Besides, the outcome (in the data set with Influenza A virus [4]; with Influenza A virus [5]; in [6]; in the data set on Coxsackievirus B4; in data set [7]; in the data set with Vaccinia virus) was inactive. Besides, the outcome with Human alphaherpesvirus 2, in the data set with Human alphaherpesvirus 1 and in the data set with Feline coronavirus was inactive.

`Cc1ccc(OCCn2ccc(=O)n(Cc3ccccc3C)c2=O)cc1`: the Ki in [1] was greater than 100 µM. In the data set with MT4, this compound yielded a CC50 of 46 µM. In addition, in [2], the EC50 is greater than 46 µM. Also, the result (in the data set with Human alphaherpesvirus 3; in the data set on Punta Toro virus; with Sindbis virus; in data set [3]; in the data set with Human respirovirus 3; with Influenza B virus) was inactive. Moreover, the outcome (in the data set on Influenza A virus [4]; in the data set on Influenza A virus [5]; in [6]; in the data set on Coxsackievirus B4; in [7]; in the data set with Vaccinia virus) was inactive. In addition, the result with Human alphaherpesvirus 2, with Human alphaherpesvirus 1 and in the data set with Feline coronavirus was inactive.

As to `Cc1ccccc1OCCn1ccc(=O)n(Cc2ccccc2)c1=O`, in [1], the Ki was greater than 100 µM. Also, the CC50 in the data set on MT4 turned out to be 117 µM. In addition, the EC50 in [2] is greater than 117 µM. The result (with Human alphaherpesvirus 3; with Punta Toro virus; in the data set with Sindbis virus; in [3]; in the data set with Human respirovirus 3; in the data set with Influenza B virus) was inactive. Also, the outcome (with Influenza A virus [4]; in the data set with Influenza A virus [5]; in data set [6]; with Coxsackievirus B4; in data set [7]; in the data set on Vaccinia virus) was inactive. Moreover, the result in the data set with Human alphaherpesvirus 2, with Human alphaherpesvirus 1 and in the data set with Feline coronavirus was inactive.

Compound `Cc1ccnc2c1NC(=O)c1cccnc1N2C1CC1` [NEVIRAPINE] came in with a CC50 in the data set with MT4 greater than 4 µM. Moreover, the EC50 in [2] worked out at 0.048 µM.

Source of the values: ChEMBL document CHEMBL2331304, “N1,N3-disubstituted uracils as nonnucleoside inhibitors of HIV-1 reverse transcriptase” (Bioorg Med Chem, 2013).
